Measurements from ChEMBL document CHEMBL1140836, “Hybrid angiogenesis inhibitors: synthesis and biological evaluation of bifunctional compounds based on 1-deoxynojirimycin and aryl-1,2,3-triazoles” (Bioorg Med Chem Lett, 2008).
One block for each compound: values may come before it. Active and inactive are the calls of the source. The calls are words filed in the database; no cut-off is given here.

Key:
[1] = biological target: Methionine aminopeptidase 2 (Homo sapiens) (UniProt P50579); assay: Inhibition of MetAP2
Methionine aminopeptidase 2 (Homo sapiens), sequence (P50579 2-478 limits assumed): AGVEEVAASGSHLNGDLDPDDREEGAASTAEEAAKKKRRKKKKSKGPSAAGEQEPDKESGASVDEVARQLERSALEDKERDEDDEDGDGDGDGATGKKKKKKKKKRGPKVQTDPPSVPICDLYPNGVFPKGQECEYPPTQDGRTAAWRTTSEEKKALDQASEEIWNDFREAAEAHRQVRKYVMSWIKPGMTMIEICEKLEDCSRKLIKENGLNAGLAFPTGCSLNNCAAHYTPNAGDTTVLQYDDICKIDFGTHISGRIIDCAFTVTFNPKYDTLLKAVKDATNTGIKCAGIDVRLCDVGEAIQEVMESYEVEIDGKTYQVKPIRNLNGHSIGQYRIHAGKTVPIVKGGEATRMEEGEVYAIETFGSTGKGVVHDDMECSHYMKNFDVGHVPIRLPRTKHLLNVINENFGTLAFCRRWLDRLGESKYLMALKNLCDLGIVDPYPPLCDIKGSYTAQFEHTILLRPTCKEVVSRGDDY

[2] = biological target: T1, Alpha-glucosidase (Geobacillus stearothermophilus) (UniProt P94451); assay: (§1) Inhibition of alpha glucosidase from bacillus stearothermophilus
T1 sequence (whole entry): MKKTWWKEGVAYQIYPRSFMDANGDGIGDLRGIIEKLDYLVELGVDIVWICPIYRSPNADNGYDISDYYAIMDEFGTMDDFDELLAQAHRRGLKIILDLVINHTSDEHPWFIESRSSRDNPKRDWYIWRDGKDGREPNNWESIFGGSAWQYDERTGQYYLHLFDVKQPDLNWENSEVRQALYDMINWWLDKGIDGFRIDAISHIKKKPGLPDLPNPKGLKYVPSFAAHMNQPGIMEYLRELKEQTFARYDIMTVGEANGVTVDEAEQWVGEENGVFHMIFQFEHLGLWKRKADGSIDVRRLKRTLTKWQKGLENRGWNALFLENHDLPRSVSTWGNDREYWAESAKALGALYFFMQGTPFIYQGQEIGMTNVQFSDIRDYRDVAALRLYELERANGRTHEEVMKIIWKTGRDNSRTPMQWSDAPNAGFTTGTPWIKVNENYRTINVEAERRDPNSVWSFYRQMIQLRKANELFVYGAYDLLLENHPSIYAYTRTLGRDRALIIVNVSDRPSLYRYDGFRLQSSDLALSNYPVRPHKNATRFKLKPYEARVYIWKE

[3] = (§2) Growth inhibition of bovine BAEC by MTT assay; assay type: functional, cell-based; settings: Bos taurus
Method in brief: (§3)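 BAECs in RPMI 1640 with 10% heat-inactivated FBS, 3 × 10³ cells/well, seeded overnight, then exposed to compounds (10⁻⁶–10⁻³ M) for 48 h at 37 °C, 5% CO₂. MTT added to 0.5 mg/mL final, 3 h at 37 °C; formazan dissolved in DMSO, absorbance at 570 nm. Quadruplicate wells, experiments repeated at least twice; IC₅₀ determined.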

Alpha-glucosidase = biological target: T2, Alpha-glucosidase (Geobacillus stearothermophilus, UniProt P94451); assay: as §1
T2 sequence (P94451 whole entry): T1 sequence (whole entry)

BAEC [4] = assay: Antiangiogenesis activity in bovine BAEC cells assessed as inhibition of tube formation on Matrigel at 0.2 mM; assay type: functional, cell-based; settings: Bos taurus
Method in brief: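 BAECs pretreated with compound (0.2 mM) 24 h, harvested, 3 × 10⁴ cells/0.1 ml in RPMI 1640 with 10 ng/mL bFGF plus 0.2 mM compound (controls bFGF only), layered on growth factor–reduced Matrigel polymerized 1 h at 37 °C; 8 h at 37 °C, 5% CO₂. Tubes counted in at least five microscope fields, averaged per field; repeated at least twice.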

BAEC [5] = assay: as §2; assay type: functional, cell-based; settings: Bos taurus; method in brief: as §3

Compound: OC[C@@H]1[C@@H](O)[C@H](O)[C@@H](O)CN1CCCCCCCCOc1cccc(-c2cnn[nH]2)c1
IC50 (Alpha-glucosidase): 1.15 µM
IC50 [3]: 105 µM

Compound: OC[C@@H]1[C@@H](O)[C@H](O)[C@@H](O)CN1CCCCCCOc1cccc(-c2cnn[nH]2)c1
Activity (BAEC [4]): inactive
IC50 (Alpha-glucosidase): 2.41 µM
IC50 [3]: 610 µM

Compound: OC[C@H]1NC[C@H](O)[C@@H](O)[C@@H]1O
Activity (BAEC [5]): inactive

Continued, in another order:

Activity [1]: Active
Activity [2]: inactive
Compound: COc1cccc(-c2cnn[nH]2)c1
IC50 [3]: 347 µM

IC50 (Alpha-glucosidase): 6.07 µM
Compound: OC[C@@H]1[C@@H](O)[C@H](O)[C@@H](O)CN1CCCCOc1cccc(-c2cnn[nH]2)c1
Activity (BAEC [4]): inactive
IC50 [3]: 797 µM
